≈ marks a conversion by molar mass, not a printed value.
Experiments:
[1] = tested on: Mycobacterium tuberculosis; experiment: Antimycobacterial activity against Mycobacterium tuberculosis H37Rv My 331/88 after 21 days by micromethod; format: functional; settings: H37Rv My 331/88, 504 h
In short: (§1)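 MIC micromethod in Šula's semisynthetic medium at 37 °C, read after 14 and 21 days. Compounds added as DMSO solutions at 500 down to 0.5 µM (twofold-type series: 500, 250, 125, 62.5, 32, 16, 8, 4, 2, 1, 0.5 µM). Isoniazid standard given in sterile water.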

[2] = tested on: Mycobacterium kansasii; experiment: Antimycobacterial activity against Mycobacterium kansasii isolate 6509/96 after 7 days by micromethod; format: functional; settings: isolate 6509/96, 168 h
In short: (§2)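 MIC in Šula's semisynthetic medium at 37 °C, read after 7, 14 and 21 days. Inoculum is strain dilution 10^-4; 235/80 is a collection strain and 6509/96 a clinical isolate. Compounds are added as DMSO solutions at 500, 250, 125, 62.5, 32, 16, 8, 4, 2, 1 and 0.5 µM. INH (in sterile water) and PAS are the reference drugs.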

[3] = tested on: Mycobacterium kansasii; experiment: Antimycobacterial activity against Mycobacterium kansasii isolate 6509/96 after 14 days by micromethod; format: functional; settings: isolate 6509/96, 336 h; in short: as §2
[4] = tested on: Mycobacterium tuberculosis; experiment: Antimycobacterial activity against Mycobacterium tuberculosis H37Rv My 331/88 after 14 days by micromethod; format: functional; settings: H37Rv My 331/88, 336 h; in short: as §1
[5] = tested on: Mycobacterium avium; experiment: Antimycobacterial activity against Mycobacterium avium My 330/80 after 14 days by micromethod; format: functional; settings: My 330/80, 336 h
In short: (§3)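 M. avium My 330/80 (collection strain) inoculated at 10^-5 dilution into Šula's semisynthetic medium. Compounds added from DMSO solutions at 500, 250, 125, 62.5, 32, 16, 8, 4, 2, 1 and 0.5 µM. MIC determined by micromethod at 37 °C, read after 14 and 21 days.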

[6] = tested on: Mycobacterium kansasii; experiment: Antimycobacterial activity against Mycobacterium kansasii isolate 235/80 after 21 days by micromethod; format: functional; settings: isolate 235/80, 504 h; in short: as §2
[7] = Selectivity index, ratio of IC50 for human HepG2 cells to MIC for Mycobacterium tuberculosis H37Rv after 21 days; format: toxicity, cell-based; settings: HepG2 cells versus Mycobacterium tuberculosis H37Rv, read-out: Selectivity Index
In short: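 HepG2 cells (passages 33-37) seeded at 1 × 10^4 per well and treated next day with 0.1–100 µM in triplicate. After 24 h at 37 °C, 5% CO2, MTS reagent added for 2 h and absorbance read at 490 nm. IC50 taken from viability relative to untreated control, then divided by the 21-day H37Rv MIC.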

[8] = tested on: Mycobacterium kansasii; experiment: Antimycobacterial activity against Mycobacterium kansasii isolate 6509/96 after 21 days by micromethod; format: functional; settings: isolate 6509/96, 504 h; in short: as §2
[9] = tested on: Mycobacterium avium; experiment: Antimycobacterial activity against Mycobacterium avium My 330/80 after 21 days by micromethod; format: functional; settings: My 330/80, 504 h; in short: as §3
[10] = tested on: Mycobacterium kansasii; experiment: Antimycobacterial activity against Mycobacterium kansasii isolate 235/80 after 7 days by micromethod; format: functional; settings: isolate 235/80, 168 h; in short: as §2
[11] = tested on: Mycobacterium kansasii; experiment: Antimycobacterial activity against Mycobacterium kansasii isolate 235/80 after 14 days by micromethod; format: functional; settings: isolate 235/80, 336 h; in short: as §2
[12] = Cytotoxicity against human HepG2 cells assessed as reduction in cell viability after 24 hrs by MTS assay; format: toxicity, cell-based
In short: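 HepG2 cells (passages 33-37) are grown in MEM with 10% FBS, L-glutamine and non-essential amino acids. They are seeded at 1 × 10^4 cells/well and treated next day with 0.1-100 µM in triplicate for 24 h at 37 °C, 5% CO2. MTS reagent is added for 2 h and A490 read.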

Q: Which results are given for `O=C(Nc1ccc(Br)cc1)c1cc(Cl)c(Cl)cc1O`?
A: MIC [1]: 4 µM (≈ 1.44 µg/mL); MIC [2]: 8 µM (≈ 2.89 µg/mL); MIC [3]: 8 µM (≈ 2.89 µg/mL); MIC [4]: 2 µM (≈ 0.722 µg/mL); MIC [5]: 32 µM (≈ 11.6 µg/mL); MIC [6]: 8 µM (≈ 2.89 µg/mL); selectivity ratio at 504 h [7]: 5.35; MIC [8]: 8 µM (≈ 2.89 µg/mL); MIC [9]: 32 µM (≈ 11.6 µg/mL); MIC [10]: 8 µM (≈ 2.89 µg/mL); MIC [11]: 8 µM (≈ 2.89 µg/mL); IC50 at 24 h [12]: 21.4 µM

Q: For `O=C(Nc1cc(C(F)(F)F)cc(C(F)(F)F)c1)c1cc(Br)c(Cl)cc1O`, which MIC [1] is on record?
A: 4 µM (≈ 1.85 µg/mL)

Q: And the MIC [2]?
A: 8 µM (≈ 3.7 µg/mL)

Q: What about the MIC [3] of the same molecule?
A: 8 µM (≈ 3.7 µg/mL)

Q: What about the MIC [4] of the same molecule?
A: 2 µM (≈ 0.925 µg/mL)

Q: And the MIC [5]?
A: 16 µM (≈ 7.4 µg/mL)

Q: What about the MIC [6] of the same molecule?
A: 8 µM (≈ 3.7 µg/mL)

Q: And the selectivity ratio at 504 h [7]?
A: 1.27

Q: And the MIC [8]?
A: 8 µM (≈ 3.7 µg/mL)

Q: And the MIC [9]?
A: 32 µM (≈ 14.8 µg/mL)

Q: What about the MIC [10] of the same molecule?
A: 8 µM (≈ 3.7 µg/mL)

Q: And the MIC [11]?
A: 8 µM (≈ 3.7 µg/mL)

Q: And the IC50 at 24 h [12]?
A: 5.07 µM

Q: For `O=C(Nc1ccc(Cl)c(Cl)c1)c1cc(Br)c(Cl)cc1O`, which MIC [1] is on record?
A: 4 µM (≈ 1.58 µg/mL)

Q: And the MIC [2]?
A: 8 µM (≈ 3.16 µg/mL)

Q: And the MIC [3]?
A: 8 µM (≈ 3.16 µg/mL)

Q: And the MIC [4]?
A: 2 µM (≈ 0.791 µg/mL)

Q: What about the MIC [5] of the same molecule?
A: 125 µM (≈ 49.4 µg/mL)

Q: What about the MIC [6] of the same molecule?
A: 8 µM (≈ 3.16 µg/mL)

Q: And the selectivity ratio at 504 h [7]?
A: 1.91

Q: And the MIC [8]?
A: 8 µM (≈ 3.16 µg/mL)

Q: What about the MIC [9] of the same molecule?
A: 125 µM (≈ 49.4 µg/mL)

Q: What about the MIC [10] of the same molecule?
A: 8 µM (≈ 3.16 µg/mL)

Q: What about the MIC [11] of the same molecule?
A: 8 µM (≈ 3.16 µg/mL)

Q: And the IC50 at 24 h [12]?
A: 7.65 µM

Q: For `O=C(Nc1ccc(C(F)(F)F)cc1)c1cc(Br)c(Cl)cc1O`, which MIC [1] is on record?
A: 2 µM (≈ 0.789 µg/mL)

Q: What about the MIC [2] of the same molecule?
A: 4 µM (≈ 1.58 µg/mL)

Q: What about the MIC [3] of the same molecule?
A: 4 µM (≈ 1.58 µg/mL)

Q: And the MIC [4]?
A: 1 µM (≈ 0.395 µg/mL)

Q: What about the MIC [5] of the same molecule?
A: 32 µM (≈ 12.6 µg/mL)

Q: And the MIC [6]?
A: 4 µM (≈ 1.58 µg/mL)

Q: And the selectivity ratio at 504 h [7]?
A: 5.52

Q: And the MIC [8]?
A: 4 µM (≈ 1.58 µg/mL)

Q: And the MIC [9]?
A: 62.5 µM (≈ 24.7 µg/mL)

Q: What about the MIC [10] of the same molecule?
A: 4 µM (≈ 1.58 µg/mL)

Q: What about the MIC [11] of the same molecule?
A: 4 µM (≈ 1.58 µg/mL)

Q: What about the IC50 at 24 h [12] of the same molecule?
A: 11 µM

Q: For `O=C(Nc1ccc(Br)cc1)c1cc(Br)c(Cl)cc1O`, which MIC [1] is on record?
A: 4 µM (≈ 1.62 µg/mL)

Q: And the MIC [2]?
A: 8 µM (≈ 3.24 µg/mL)

Q: What about the MIC [3] of the same molecule?
A: 8 µM (≈ 3.24 µg/mL)

Q: And the MIC [4]?
A: 2 µM (≈ 0.811 µg/mL)

Q: What about the MIC [5] of the same molecule?
A: 32 µM (≈ 13 µg/mL)

Q: What about the MIC [6] of the same molecule?
A: 8 µM (≈ 3.24 µg/mL)

Q: What about the selectivity ratio at 504 h [7] of the same molecule?
A: 2.71

Q: What about the MIC [8] of the same molecule?
A: 8 µM (≈ 3.24 µg/mL)

Q: And the MIC [9]?
A: 32 µM (≈ 13 µg/mL)

Q: What about the MIC [10] of the same molecule?
A: 4 µM (≈ 1.62 µg/mL)

Q: And the MIC [11]?
A: 8 µM (≈ 3.24 µg/mL)

Q: And the IC50 at 24 h [12]?
A: 10.8 µM

Q: What does the source list for `O=C(Nc1ccc(Cl)c(Cl)c1)c1cc(Cl)c(Cl)cc1O`?
A: MIC [1]: 2 µM (≈ 0.702 µg/mL); MIC [2]: 8 µM (≈ 2.81 µg/mL); MIC [3]: 8 µM (≈ 2.81 µg/mL); MIC [4]: 2 µM (≈ 0.702 µg/mL); MIC [5]: 62.5 µM (≈ 21.9 µg/mL); MIC [6]: 8 µM (≈ 2.81 µg/mL); selectivity ratio at 504 h [7]: 6.21; MIC [8]: 8 µM (≈ 2.81 µg/mL); MIC [9]: 62.5 µM (≈ 21.9 µg/mL); MIC [10]: 4 µM (≈ 1.4 µg/mL); MIC [11]: 8 µM (≈ 2.81 µg/mL); IC50 at 24 h [12]: 12.4 µM

Q: Which results are given for `O=C(Nc1ccc(C(F)(F)F)cc1)c1cc(Cl)c(Cl)cc1O`?
A: MIC [1]: 2 µM (≈ 0.7 µg/mL); MIC [2]: 4 µM (≈ 1.4 µg/mL); MIC [3]: 8 µM (≈ 2.8 µg/mL); MIC [4]: 2 µM (≈ 0.7 µg/mL); MIC [5]: 62.5 µM (≈ 21.9 µg/mL); MIC [6]: 8 µM (≈ 2.8 µg/mL); selectivity ratio at 504 h [7]: 4.94; MIC [8]: 8 µM (≈ 2.8 µg/mL); MIC [9]: 62.5 µM (≈ 21.9 µg/mL); MIC [10]: 4 µM (≈ 1.4 µg/mL); MIC [11]: 8 µM (≈ 2.8 µg/mL); IC50 at 24 h [12]: 9.87 µM

Q: For `O=C(Nc1cc(C(F)(F)F)cc(C(F)(F)F)c1)c1cc(Cl)c(Cl)cc1O`, which MIC [1] is on record?
A: 2 µM (≈ 0.836 µg/mL)

Q: And the MIC [2]?
A: 8 µM (≈ 3.34 µg/mL)

Q: And the MIC [3]?
A: 16 µM (≈ 6.69 µg/mL)

Q: What about the MIC [4] of the same molecule?
A: 2 µM (≈ 0.836 µg/mL)

Q: And the MIC [5]?
A: 32 µM (≈ 13.4 µg/mL)

Q: And the MIC [6]?
A: 16 µM (≈ 6.69 µg/mL)

Q: And the selectivity ratio at 504 h [7]?
A: 2.43

Q: And the MIC [8]?
A: 16 µM (≈ 6.69 µg/mL)

Q: And the MIC [9]?
A: 32 µM (≈ 13.4 µg/mL)

Q: What about the MIC [10] of the same molecule?
A: 8 µM (≈ 3.34 µg/mL)

Q: And the MIC [11]?
A: 8 µM (≈ 3.34 µg/mL)

Q: And the IC50 at 24 h [12]?
A: 4.86 µM

Q: For `O=C(Nc1ccc(Br)cc1)c1cc(Br)ccc1O` [DIBROMSALAN], which MIC [1] is on record?
A: 4 µM (≈ 1.48 µg/mL)

Q: And the MIC [2]?
A: 8 µM (≈ 2.97 µg/mL)

Q: And the MIC [3]?
A: 8 µM (≈ 2.97 µg/mL)

Q: What about the MIC [4] of the same molecule?
A: 4 µM (≈ 1.48 µg/mL)

Q: And the MIC [5]?
A: 16 µM (≈ 5.94 µg/mL)

Q: What about the MIC [6] of the same molecule?
A: 8 µM (≈ 2.97 µg/mL)

Q: What about the selectivity ratio at 504 h [7] of the same molecule?
A: 5.9

Q: And the MIC [8]?
A: 8 µM (≈ 2.97 µg/mL)

Q: What about the MIC [9] of the same molecule?
A: 16 µM (≈ 5.94 µg/mL)

Q: And the MIC [10]?
A: 4 µM (≈ 1.48 µg/mL)

Q: And the MIC [11]?
A: 8 µM (≈ 2.97 µg/mL)

Q: What about the IC50 at 24 h [12] of the same molecule?
A: 23.6 µM

Q: Which MIC [1] does the source give for `O=C(Nc1cc(C(F)(F)F)cc(C(F)(F)F)c1)c1cc(Cl)ccc1O` [IMD-0354] here?
A: 8 µM (≈ 3.07 µg/mL)

Q: What about the MIC [2] of the same molecule?
A: 8 µM (≈ 3.07 µg/mL)

Q: And the MIC [3]?
A: 16 µM (≈ 6.14 µg/mL)

Q: And the MIC [4]?
A: 4 µM (≈ 1.53 µg/mL)

Q: What about the MIC [5] of the same molecule?
A: 32 µM (≈ 12.3 µg/mL)

Q: What about the MIC [6] of the same molecule?
A: 16 µM (≈ 6.14 µg/mL)

Q: What about the selectivity ratio at 504 h [7] of the same molecule?
A: 1.27

Q: What about the MIC [8] of the same molecule?
A: 16 µM (≈ 6.14 µg/mL)

Q: And the MIC [9]?
A: 32 µM (≈ 12.3 µg/mL)

Q: And the MIC [10]?
A: 8 µM (≈ 3.07 µg/mL)

Q: What about the MIC [11] of the same molecule?
A: 16 µM (≈ 6.14 µg/mL)

Q: And the IC50 at 24 h [12]?
A: 10.2 µM
